# Experimental data: ChEMBL document CHEMBL4138085, “Design, synthesis and antimicrobial evaluation of novel benzimidazole-incorporated sulfonamide analogues” (Eur J Med Chem, 2017)
# Activity calls are given as the source filed them. No cut-off for these calls is given here.
# What was measured:
# Calf thymus DNA [1] = assay: Binding affinity to calf thymus DNA assessed as hypochromic effect up to 1.6 10^-5 mol/L by UV-vis absorption spectra analysis; assay type: nucleic-acid assay; details: Bos taurus
# Method in brief: (§1)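 Calf thymus DNA was held at a fixed concentration and titrated with increasing amounts of compound. UV-vis absorption spectra were recorded, following the DNA absorption maximum at 260 nm.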
# Albumin [2] = molecular target: T1, Albumin (Homo sapiens, UniProt P02768); assay: Binding affinity to human serum albumin by fluorescence spectroscopic analysis; assay type: ADME; details: isolated protein
# Albumin [3] = molecular target: T1, Albumin; assay: Binding affinity to human serum albumin at 313 K by modified Stern-Volmer method; assay type: ADME; details: isolated protein
# Albumin [4] = molecular target: T1, Albumin; assay: Binding affinity to human serum albumin assessed as Gibbs free energy change at 273 K by van't Hoff plot analysis; assay type: ADME; details: isolated protein
# Staphylococcus aureus [5] = assay: Potency index, ratio of norfloxacin MIC to compound MIC for Staphylococcus aureus ATCC 25923; assay type: functional
# Calf thymus DNA [6] = assay: Binding affinity to calf thymus DNA assessed as increase in maximum absorption by UV-vis absorption spectra analysis; assay type: nucleic-acid assay; details: Bos taurus; method in brief: as §1
# Calf thymus DNA [7] = assay: Binding affinity to calf thymus DNA assessed as hyperchromic effect up to 1.6 10^-5 mol/L by UV-vis absorption spectra analysis; assay type: nucleic-acid assay; details: Bos taurus; method in brief: as §1
# Albumin [8] = molecular target: T1, Albumin; assay: Binding affinity to human serum albumin at 293 K by modified Stern-Volmer method; assay type: ADME; details: isolated protein
# Albumin [9] = molecular target: T1, Albumin; assay: Binding affinity to human serum albumin assessed as quenching constant at 293 K by fluorescence spectroscopic analysis; assay type: ADME; details: isolated protein
# Method in brief: (§2)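 Intrinsic fluorescence of HSA (single Trp-214, emission peak 348 nm) was recorded with increasing compound concentration at several temperatures. Quenching data were fitted to the Stern-Volmer equation F0/F = 1 + KSV[Q] = 1 + Kqτ0[Q] to give KSV, and Kq was derived via τ0.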
# Albumin [10] = molecular target: T1, Albumin; assay: Binding affinity to human serum albumin assessed as Stern-Volmer quenching constant at 273 K by fluorescence spectroscopic analysis; assay type: ADME; details: isolated protein; method in brief: as §2
# Pseudomonas aeruginosa [11] = assay: Antibacterial activity against Pseudomonas aeruginosa ATCC 27853 after 24 hrs by NCCLS two fold broth microdilution method; assay type: functional; details: ATCC 27853, 24 h
# Method in brief: (§3)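 Two-fold serial broth microdilution in 96-well plates following NCCLS. Plates were inoculated and incubated at 37 °C for 24 h, with growth read visually and spectrophotometrically. MIC was taken as the lowest concentration giving complete growth inhibition. Run in triplicate, with a DMSO-plus-inoculum solvent control.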
# Candida albicans = assay: Antifungal activity against Candida albicans ATCC 76615 after 24 hrs by NCCLS two fold broth microdilution method; assay type: functional; details: ATCC 76615, 24 h
# Method in brief: (§4)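 Two-fold serial microdilution following NCCLS. A spore suspension in sterile distilled water was prepared from one-day-old cultures grown on Sabouraud agar and adjusted to a final 1–5 × 10^3 spores/mL. DMSO stocks were diluted in RPMI 1640 to eleven concentrations (0.5–512 µg/mL), inoculated and held at 35 °C for 24 h. Growth was read visually and spectrophotometrically, MIC was the lowest concentration with complete inhibition, and runs were in triplicate.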
# Escherichia coli = assay: Antibacterial activity against Escherichia coli ATCC 8099 after 24 hrs by NCCLS two fold broth microdilution method; assay type: functional; details: ATCC 8099, 24 h; method in brief: as §3
# Albumin [12] = molecular target: T1, Albumin; assay: Binding affinity to human serum albumin at 293 K by scatchard plot analysis; assay type: ADME; details: isolated protein
# Albumin [13] = molecular target: T1, Albumin; assay: Binding affinity to human serum albumin assessed as change in entropy at 273 K by van't Hoff plot analysis; assay type: ADME; details: isolated protein
# Staphylococcus aureus [14] = assay: Antibacterial activity against Staphylococcus aureus ATCC 25923 after 24 hrs by NCCLS two fold broth microdilution method; assay type: functional; details: ATCC 25923, 24 h
# Method in brief: as §3, with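 “NCCLS. Compounds were dissolved in DMSO as stocks, then diluted in Mueller–Hinton broth to final concentrations of 0.5–512 µg/mL.” for “NCCLS.”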
# Albumin [15] = molecular target: T1, Albumin; assay: Binding affinity to human serum albumin assessed as Stern-Volmer quenching constant at 293 K by fluorescence spectroscopic analysis; assay type: ADME; details: isolated protein; method in brief: as §2
# Albumin [16] = molecular target: T1, Albumin; assay: Binding affinity to human serum albumin assessed as change in enthalpy at 273 K by van't Hoff plot analysis; assay type: ADME; details: isolated protein
# Albumin [17] = molecular target: T1, Albumin; assay: Binding affinity to human serum albumin up to 1.6 10^-5 mol/L by UV-vis absorption spectra analysis; assay type: ADME; details: isolated protein
# Staphylococcus aureus [18] = assay: Potency index, ratio of Chloromycin MIC to compound MIC for Staphylococcus aureus ATCC 25923; assay type: functional
# Calf thymus DNA [19] = assay: Inhibition of neutral red binding to calf thymus DNA up to 0.48 10^-5 mol/L by UV-vis absorption spectra analysis; assay type: nucleic-acid assay; details: Bos taurus
# Micrococcus luteus = assay: Antibacterial activity against Micrococcus luteus ATCC 4698 after 24 hrs by NCCLS two fold broth microdilution method; assay type: functional; details: NCTC 2665, 24 h
# Method in brief: as §3, with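 “NCCLS. Compounds were dissolved in DMSO as stocks, then diluted in Mueller–Hinton broth to final concentrations of 0.5–512 µg/mL.” for “NCCLS.”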
# Albumin [20] = molecular target: T1, Albumin; assay: Binding affinity to human serum albumin at 313 K by scatchard plot analysis; assay type: ADME; details: isolated protein
# Albumin [21] = molecular target: T1, Albumin; assay: Binding affinity to human serum albumin at 273 K by scatchard plot analysis; assay type: ADME; details: isolated protein
# Albumin [22] = molecular target: T1, Albumin; assay: Binding affinity to human serum albumin assessed as quenching constant at 273 K by fluorescence spectroscopic analysis; assay type: ADME; details: isolated protein; method in brief: as §2
# Albumin [23] = molecular target: T1, Albumin; assay: Binding affinity to human serum albumin assessed as quenching constant at 313 K by fluorescence spectroscopic analysis; assay type: ADME; details: isolated protein; method in brief: as §2
# Bacillus subtilis [24] = assay: Antibacterial activity against Bacillus subtilis ATCC 21216 after 24 hrs by NCCLS two fold broth microdilution method; assay type: functional; details: ATCC 21216, 24 h
# Method in brief: as §3, with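 “NCCLS. Compounds were dissolved in DMSO as stocks, then diluted in Mueller–Hinton broth to final concentrations of 0.5–512 µg/mL.” for “NCCLS.”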
# Albumin [25] = molecular target: T1, Albumin; assay: Binding affinity to human serum albumin assessed as Stern-Volmer quenching constant at 313 K by fluorescence spectroscopic analysis; assay type: ADME; details: isolated protein; method in brief: as §2
# Aspergillus flavus [26] = assay: Antifungal activity against Aspergillus flavus after 24 hrs by NCCLS two fold broth microdilution method; assay type: functional; method in brief: as §4
# Bacillus subtilis [27] = assay: Potency index, ratio of Chloromycin MIC to compound MIC for Bacillus subtilis ATCC 21216; assay type: functional
# Bacillus = assay: Antibacterial activity against Bacillus proteus ATCC 13315 after 24 hrs by NCCLS two fold broth microdilution method; assay type: functional; details: ATCC 13315, 24 h
# Method in brief: as §3, with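 “NCCLS. Compounds were dissolved in DMSO as stocks, then diluted in Mueller–Hinton broth to final concentrations of 0.5–512 µg/mL.” for “NCCLS.”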
# Saccharomyces cerevisiae = assay: Antifungal activity against Saccharomyces cerevisiae after 24 hrs by NCCLS two fold broth microdilution method; assay type: functional; method in brief: as §4
# Pseudomonas aeruginosa [28] = assay: Potency index, ratio of Chloromycin MIC to compound MIC for Pseudomonas aeruginosa ATCC 27853; assay type: functional
# Pichia norvegensis = assay: Antifungal activity against Candida mycoderma after 24 hrs by NCCLS two fold broth microdilution method; assay type: functional
# Albumin [29] = molecular target: T1, Albumin; assay: Binding affinity to human serum albumin at 273 K by modified Stern-Volmer method; assay type: ADME; details: isolated protein
# Albumin [30] = molecular target: T1, Albumin; assay: Binding affinity to human serum albumin assessed as Gibbs free energy change at 293 K by van't Hoff plot analysis; assay type: ADME; details: isolated protein
# Calf thymus DNA [31] = assay: Binding affinity to calf thymus DNA by UV-vis absorption spectra analysis; assay type: nucleic-acid assay; details: Bos taurus; method in brief: as §1
# Salmonella typhi [32] = assay: Antibacterial activity against Bacillus typhi after 24 hrs by NCCLS two fold broth microdilution method; assay type: functional, Salmonella enterica subsp. enterica serovar Typhi; details: Salmonella enterica
# Method in brief: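 Two-fold serial broth microdilution per NCCLS. DMSO stocks diluted in Mueller–Hinton broth to 512, 256, 128, 64, 32, 16, 8, 4, 2, 1, 0.5 µg/mL. Chloromycin and norfloxacin as reference drugs; DMSO with inoculum, no drug, as solvent control. Incubation 37 °C for 24 h. Growth read visually and spectrophotometrically. MIC is the lowest concentration completely inhibiting growth; triplicate.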
# Staphylococcus aureus [33] = assay: Antibacterial activity against methicillin-resistant Staphylococcus aureus N315 after 24 hrs by NCCLS two fold broth microdilution method; assay type: functional; details: N315, 24 h
# Method in brief: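 Two-fold serial broth microdilution per NCCLS. Chloromycin and norfloxacin as reference drugs; DMSO with inoculum, no drug, as solvent control. Incubation 37 °C for 24 h. Growth read visually and spectrophotometrically. MIC is the lowest concentration completely inhibiting growth; triplicate.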
# Albumin [34] = molecular target: T1, Albumin; assay: Binding affinity to human serum albumin assessed as Gibbs free energy change at 313 K by van't Hoff plot analysis; assay type: ADME; details: isolated protein
# Cyberlindnera jadinii = assay: Antifungal activity against Candida utilis after 24 hrs by NCCLS two fold broth microdilution method; assay type: functional; details: Williopsis jadinii; method in brief: as §4
# Salmonella typhi [35] = assay: Potency index, ratio of Chloromycin MIC to compound MIC for Bacillus typhi; assay type: functional, Salmonella enterica subsp. enterica serovar Typhi
# Aspergillus flavus [36] = assay: Potency index, ratio of Fluconazole MIC to compound MIC for Aspergillus flavus; assay type: functional
# T1 sequence (P02768 whole entry): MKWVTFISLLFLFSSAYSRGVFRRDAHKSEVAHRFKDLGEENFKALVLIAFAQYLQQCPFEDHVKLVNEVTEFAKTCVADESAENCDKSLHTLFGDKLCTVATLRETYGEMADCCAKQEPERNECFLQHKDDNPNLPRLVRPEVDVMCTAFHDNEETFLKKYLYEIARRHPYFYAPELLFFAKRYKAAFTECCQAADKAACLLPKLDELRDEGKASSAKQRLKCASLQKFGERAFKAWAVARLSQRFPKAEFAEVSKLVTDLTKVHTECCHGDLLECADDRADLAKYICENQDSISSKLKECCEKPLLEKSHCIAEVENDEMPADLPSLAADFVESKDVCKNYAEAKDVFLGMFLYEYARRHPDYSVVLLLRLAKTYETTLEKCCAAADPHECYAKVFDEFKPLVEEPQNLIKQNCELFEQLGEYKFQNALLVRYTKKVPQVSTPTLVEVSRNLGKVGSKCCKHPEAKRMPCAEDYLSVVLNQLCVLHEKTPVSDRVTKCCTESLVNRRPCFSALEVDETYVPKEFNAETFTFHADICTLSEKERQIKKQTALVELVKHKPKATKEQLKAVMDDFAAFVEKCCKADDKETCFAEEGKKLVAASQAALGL
smiles,measurement,setting,value
CC(=O)Nc1ccc(S(=O)(=O)Cc2nc3ccccc3n2Cc2ccc(F)cc2)cc1,Activity,Calf thymus DNA [1],inactive
same,Activity,Albumin [2],Dose-dependent effect
same,Ka,Albumin [3],35800 M⁻¹
same,deltaG,Albumin [4],-5.81 kcal/mol
same,Ratio,Staphylococcus aureus [5],2
same,Activity,Calf thymus DNA [6],Dose-dependent effect
same,Activity,Calf thymus DNA [7],Active
same,Ka,Albumin [8],36900 M⁻¹
same,Kq,Albumin [9],3.44 ×10¹² L/mol/s
same,KSV,Albumin [10],3.26 ×10⁴ L/mol
same,MIC,Pseudomonas aeruginosa [11],256 µg/mL
same,MIC,Candida albicans,64 µg/mL
same,MIC,Escherichia coli,32 µg/mL
same,Kb,Albumin [12],58400 M⁻¹
same,deltaS,Albumin [13],82.61 J/mol/K
same,MIC,Staphylococcus aureus [14],4 µg/mL
same,KSV,Albumin [15],2.2 ×10⁴ L/mol
same,deltaH,Albumin [16],-0.4199 kcal/mol
same,Activity,Albumin [17],Active
same,Ratio,Staphylococcus aureus [18],2
same,inhibition,Calf thymus DNA [19],Active
same,MIC,Micrococcus luteus,64 µg/mL
same,Kb,Albumin [20],41600 M⁻¹
same,Kb,Albumin [21],78600 M⁻¹
same,Kq,Albumin [22],5.09 ×10¹² L/mol/s
same,Kq,Albumin [23],2.86 ×10¹² L/mol/s
same,MIC,Bacillus subtilis [24],16 µg/mL
same,KSV,Albumin [25],1.83 ×10⁴ L/mol
same,MIC,Aspergillus flavus [26],64 µg/mL
same,Ratio,Bacillus subtilis [27],2
same,MIC,Bacillus,32 µg/mL
same,MIC,Saccharomyces cerevisiae,64 µg/mL
same,Ratio,Pseudomonas aeruginosa [28],4
same,MIC,Pichia norvegensis,64 µg/mL
same,Ka,Albumin [29],54300 M⁻¹
same,deltaG,Albumin [30],-6.1047 kcal/mol
same,K,Calf thymus DNA [31],1.26 ×10⁴ L/mol
same,MIC,Salmonella typhi [32],16 µg/mL
same,MIC,Staphylococcus aureus [33],16 µg/mL
same,deltaG,Albumin [34],-6.3991 kcal/mol
same,MIC,Cyberlindnera jadinii,16 µg/mL
CC(=O)Nc1ccc(S(=O)(=O)Cc2nc3ccccc3n2Cc2ccc(Cl)cc2Cl)cc1,Activity,Calf thymus DNA [1],inactive
same,Activity,Albumin [2],Dose-dependent effect
same,Ka,Albumin [3],10600 M⁻¹
same,deltaG,Albumin [4],-5.0523 kcal/mol
same,Ratio,Salmonella typhi [35],8
same,Activity,Calf thymus DNA [6],Dose-dependent effect
same,Activity,Calf thymus DNA [7],Active
same,Ka,Albumin [8],10800 M⁻¹
same,Kq,Albumin [9],6.38 ×10¹² L/mol/s
same,KSV,Albumin [10],5.25 ×10⁴ L/mol
same,MIC,Pseudomonas aeruginosa [11],16 µg/mL
same,MIC,Candida albicans,512 µg/mL
same,MIC,Escherichia coli,8 µg/mL
same,Kb,Albumin [12],59300 M⁻¹
same,deltaS,Albumin [13],74.429 J/mol/K
same,MIC,Staphylococcus aureus [14],64 µg/mL
same,KSV,Albumin [15],4.08 ×10⁴ L/mol
same,deltaH,Albumin [16],-0.196 kcal/mol
same,Activity,Albumin [17],Active
same,inhibition,Calf thymus DNA [19],Active
same,MIC,Micrococcus luteus,128 µg/mL
same,Kb,Albumin [20],42100 M⁻¹
same,Kb,Albumin [21],65600 M⁻¹
same,Ratio,Aspergillus flavus [36],16
same,Kq,Albumin [22],8.2 ×10¹² L/mol/s
same,Kq,Albumin [23],4.72 ×10¹² L/mol/s
same,MIC,Bacillus subtilis [24],16 µg/mL
same,KSV,Albumin [25],3.02 ×10⁴ L/mol
same,MIC,Aspergillus flavus [26],32 µg/mL
same,MIC,Bacillus,32 µg/mL
same,MIC,Saccharomyces cerevisiae,128 µg/mL
same,MIC,Pichia norvegensis,512 µg/mL
same,Ka,Albumin [29],11100 M⁻¹
same,deltaG,Albumin [30],-5.2682 kcal/mol
same,K,Calf thymus DNA [31],1.52 ×10⁴ L/mol
same,MIC,Salmonella typhi [32],4 µg/mL
same,MIC,Staphylococcus aureus [33],128 µg/mL
same,deltaG,Albumin [34],-5.7639 kcal/mol
same,MIC,Cyberlindnera jadinii,128 µg/mL
